Test results published in PMC9291769 (Chemmedchem, 2021).
Several values for one entry are separate records, joined by “and”; a condition that tells them apart may be missing. Equal entries are not always repeated.

Key:
MTT cell viability assay = assay type: cell-based, human; details: human, A375 cells, Cell viability [%] @ 10 μM±SD
In short: (§1)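 A375 cells were kept in high-glucose DMEM with 10% heat-inactivated FBS, 2 mM L-glutamine and pen/strep. Cells were seeded at 0.5×10^5/well and exposed to 10 µM test compound for 48 h at 37 °C, 5% CO₂, then given MTT. Viability = 100(x−y)/(z−y), where x, y and z are absorbance of treated, resting and untreated cells. Mean ± SD, ≥3 experiments in triplicate.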

A375 cells = test: MTT cell viability assay; assay type: cell-based, human; details: 48 h
In short: as §1

holo-IDO1 = holo-IDO1 (Homo sapiens, UniProt P14902); test: Heme detection; assay type: binding; details: 1 μM holo-IDO1, 120 min, 37 °C; VS9 different concentrations, epacadostat 20 μM
In short: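 1 µM holo-IDO1 in 100 mM potassium phosphate (pH 7.2) with 1 mM CHAPS was incubated with varying test-compound concentrations, or 20 µM reference inhibitor, for 120 min at 37 °C. Samples were diluted 100-fold, and free heme was measured with a hemin detection kit at 570 nm. Values are relative to untreated, mean of n=3 ± SD.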

[1] = molecular target: recombinant form of human IDO1 (rhIDO1) (Homo sapiens, UniProt P14902); test: rhIDO1 enzymatic assay; assay type: biochemical; details: read-out: rhIDO1 inhibition
In short: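 Recombinant human IDO1 inhibitor-screening kit: 10 µM test compound in complete reaction buffer, 45 min at 37 °C. Stopped with 30% (w/v) CCl₃COOH, heated 50 °C for 15 min and centrifuged. Supernatant was mixed 1:1 with 2% p-dimethylaminobenzaldehyde in acetic acid, and kynurenine pigment read at 490 nm. The kit's positive inhibition control was included. Mean ± SEM, three experiments in triplicate.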

[2] = In vitro metabolic stability in rat liver S9 fraction; assay type: in vitro ADME; details: rat liver S9 with NADPH, 5 μM substrate, 37 °C
In short: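 Pooled male Sprague Dawley rat liver S9 (1.5 mg/mL final protein) was used in 50 mM Tris pH 7.4 with 3.3 mM MgCl₂, 1.3 mM β-NADP, 3.3 mM glucose 6-phosphate, 0.4 U/mL G6PDH and 1% acetonitrile. Test compound was 5 µM, shaken 60 min at 37 °C. Controls lacked S9 or cofactors. Reactions were stopped with ice-cold acetonitrile and centrifuged; residual substrate was measured.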

IDO1 = IDO1 (Homo sapiens, UniProt P14902); test: Cellular IDO1 inhibition; assay type: cell-based; details: A375 cell line, IFN-γ, 48 h
In short: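 A375 cells (0.5×10^5/well) were grown overnight, then given test compound (serial dilutions 0.01–30 µM, or single 10 µM) with human IFN-γ (500 U/mL final) and 0.1% DMSO for 48 h. Medium was deproteinized with 20% CCl₃COOH. L-Kyn was quantified by C18 HPLC at 330 nm against a calibration curve; % inhibition was taken versus basal levels. IC50s came from concentration-response curves, ≥3 experiments in triplicate.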

TDO (P1.TDO) = TDO (P1.TDO) (Homo sapiens, UniProt P48775); test: IDO1 and TDO selectivity assay, P1.TDO cells; assay type: cell-based; details: 10 μM, 16 h
In short: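 Mouse mastocytoma P815-derived P1.HTR cells, stably electroporated with a human TDO plasmid and selected in puromycin, grown in IMDM with 1 mM glutamine and penicillin/streptomycin, used at ≤10th passage. Cells incubated 16 h with 10 μM test compound; DMSO vehicle as control. Supernatant L-Kyn measured by HPLC-UV (C18 column) against a calibration curve, detection limit 0.05 μM. Triplicate.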

IDO1, sequence (P14902 whole entry): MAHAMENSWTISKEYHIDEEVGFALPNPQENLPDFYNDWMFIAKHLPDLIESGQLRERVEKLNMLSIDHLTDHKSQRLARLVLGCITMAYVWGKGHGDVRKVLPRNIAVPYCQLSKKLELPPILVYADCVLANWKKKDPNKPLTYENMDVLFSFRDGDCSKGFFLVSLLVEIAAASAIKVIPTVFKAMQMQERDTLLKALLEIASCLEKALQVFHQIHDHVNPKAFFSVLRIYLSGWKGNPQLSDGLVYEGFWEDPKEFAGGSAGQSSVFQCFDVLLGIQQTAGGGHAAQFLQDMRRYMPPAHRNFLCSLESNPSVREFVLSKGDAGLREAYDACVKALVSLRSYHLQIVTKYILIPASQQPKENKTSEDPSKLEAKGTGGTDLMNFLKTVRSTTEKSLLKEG
holo-IDO1, sequence (P14902 whole entry): as above
recombinant form of human IDO1 (rhIDO1), sequence (P14902 whole entry): as above
TDO (P1.TDO), sequence (P48775 whole entry): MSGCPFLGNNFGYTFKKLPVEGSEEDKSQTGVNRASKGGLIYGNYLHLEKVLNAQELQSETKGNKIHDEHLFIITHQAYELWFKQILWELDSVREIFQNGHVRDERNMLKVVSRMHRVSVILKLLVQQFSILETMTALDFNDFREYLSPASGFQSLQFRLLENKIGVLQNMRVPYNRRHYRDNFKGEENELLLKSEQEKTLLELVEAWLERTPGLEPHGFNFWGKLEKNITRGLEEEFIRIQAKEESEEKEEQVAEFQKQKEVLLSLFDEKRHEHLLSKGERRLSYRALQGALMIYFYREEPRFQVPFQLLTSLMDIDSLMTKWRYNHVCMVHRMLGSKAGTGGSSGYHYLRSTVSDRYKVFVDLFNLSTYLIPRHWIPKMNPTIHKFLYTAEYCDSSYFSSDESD

Compound: O=C(NCc1nnc2ccc(C(F)(F)F)cn12)c1cccc2cn[nH]c12 [Compound 2, N‐((6‐(Trifluoromethyl)‐[1,2,4]triazolo[4,3‐a]pyridin‐3‐yl)methyl)‐1H‐indazole‐7‐carboxamide]
- viability at 48 h, 10 μM (MTT cell viability assay): 91 ± 9.9%
- Cell viability [%] @ 10 μM±SD (A375 cells): 87±18.3%
- levels of free heme after incubation with IDO1 (holo-IDO1): did not increase the levels of free heme
- inhibition at 10 µM [1]: 54.6 ± 3.1%
- Residual peak area after RLS9 incubation (60 min) [2]: higher than 99%
- IDO cellular assay inhibition [%] @ 10 μM±SD (IDO1; 10 μM, L-Kyn by HPLC): 42±9%
- IC50 (IDO1; IC50±SD [μM]): 2.6 µM and 2.8 µM
- Kyn levels in P1.TDO cells (TDO (P1.TDO)): not able to induce a reduction of Kyn levels in P1.TDO

Compound: NS(=O)(=O)NCCNc1nonc1C(=NO)Nc1ccc(F)c(Br)c1 [epacadostat, reference compound]
- levels of free heme after incubation with IDO1 (holo-IDO1): did not increase the levels of free heme
